In ChEMBL document CHEMBL4190262, “Tuning of β-glucosidase and α-galactosidase inhibition by generation and in situ screening of a library of pyrrolidine-triazole hybrid molecules” (Eur J Med Chem, 2017):
Activity calls are given as the source filed them. The calls are words filed in the database; no cut-off is given here.

Assays:
[1] = target: T1, Alpha-mannosidase (Canavalia ensiformis) (UniProt C0HJB3); assay: Inhibition of jack bean alpha-mannosidase at 1 mM using p-nitrophenyl glycopyranoside preincubated for 5 mins followed by substrate addition measured after 20 mins by visible absorption spectroscopic method relative to control
T1 sequence (whole entry): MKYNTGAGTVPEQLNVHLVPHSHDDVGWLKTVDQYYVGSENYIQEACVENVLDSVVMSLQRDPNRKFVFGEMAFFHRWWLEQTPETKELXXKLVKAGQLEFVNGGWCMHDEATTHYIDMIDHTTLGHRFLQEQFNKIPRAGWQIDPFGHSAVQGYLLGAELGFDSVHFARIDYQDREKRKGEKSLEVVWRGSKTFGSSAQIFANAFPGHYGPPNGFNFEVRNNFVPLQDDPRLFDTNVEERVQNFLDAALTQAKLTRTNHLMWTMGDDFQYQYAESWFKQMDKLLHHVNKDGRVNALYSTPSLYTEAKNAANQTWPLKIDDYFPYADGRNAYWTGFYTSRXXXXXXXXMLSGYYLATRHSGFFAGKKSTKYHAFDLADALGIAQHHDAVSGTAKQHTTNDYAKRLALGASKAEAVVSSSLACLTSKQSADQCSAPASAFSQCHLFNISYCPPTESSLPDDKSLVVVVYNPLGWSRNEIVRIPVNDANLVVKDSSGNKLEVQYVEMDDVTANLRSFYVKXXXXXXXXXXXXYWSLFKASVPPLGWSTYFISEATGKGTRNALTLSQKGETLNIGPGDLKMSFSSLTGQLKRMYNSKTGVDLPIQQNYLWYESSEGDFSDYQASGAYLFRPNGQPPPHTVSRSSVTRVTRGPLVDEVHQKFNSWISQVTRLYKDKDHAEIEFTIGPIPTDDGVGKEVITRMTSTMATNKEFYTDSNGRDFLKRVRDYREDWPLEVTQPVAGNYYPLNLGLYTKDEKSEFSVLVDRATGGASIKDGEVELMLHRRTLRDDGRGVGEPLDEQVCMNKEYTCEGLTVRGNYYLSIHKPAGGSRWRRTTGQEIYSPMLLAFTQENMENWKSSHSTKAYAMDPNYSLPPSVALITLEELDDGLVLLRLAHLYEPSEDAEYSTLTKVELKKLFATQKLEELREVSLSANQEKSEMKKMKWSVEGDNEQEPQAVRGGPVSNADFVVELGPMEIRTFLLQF
In short: (§1)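 Test compound at 1 mM in well. Mix: 0.01–0.5 units/mL enzyme plus 10 mM p-nitrophenyl glycopyranoside (aqueous solution), buffered to the enzyme's optimal pH. Enzyme and inhibitor preincubated 5 min at rt. Substrate then added and incubated 20 min at 37 °C. Stopped with sodium borate (pH 9.8). p-Nitrophenolate read at 405 nm. Duplicates averaged.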

[2] = target: T2, Lysosomal acid glucosylceramidase (Homo sapiens, UniProt P04062); assay: Inhibition of human lysosomal beta-glucocerebrosidase using 4-methylumbelliferyl-beta-D-glucopyranoside as substrate preincubated for 45 mins followed by substrate addition measured after 30 mins by fluorescence spectroscopic method
T2 sequence (P04062 whole entry): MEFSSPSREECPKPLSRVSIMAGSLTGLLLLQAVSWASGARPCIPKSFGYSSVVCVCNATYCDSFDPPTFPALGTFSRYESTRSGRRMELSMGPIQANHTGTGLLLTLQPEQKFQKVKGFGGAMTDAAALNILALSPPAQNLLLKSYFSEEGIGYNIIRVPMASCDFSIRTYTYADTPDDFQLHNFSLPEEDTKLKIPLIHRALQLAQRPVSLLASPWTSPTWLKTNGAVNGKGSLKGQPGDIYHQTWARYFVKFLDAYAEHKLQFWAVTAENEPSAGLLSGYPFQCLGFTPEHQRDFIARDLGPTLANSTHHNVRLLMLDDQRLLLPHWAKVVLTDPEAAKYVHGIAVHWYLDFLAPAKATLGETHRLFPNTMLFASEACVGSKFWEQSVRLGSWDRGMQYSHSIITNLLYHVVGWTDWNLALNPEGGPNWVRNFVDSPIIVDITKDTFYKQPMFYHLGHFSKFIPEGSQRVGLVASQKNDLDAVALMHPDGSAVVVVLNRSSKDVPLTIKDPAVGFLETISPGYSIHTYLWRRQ
In short: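 Enzyme in 100 mM McIlvaine buffer pH 5.2 with 0.25% sodium taurocholate and 0.1% Triton X-100, with inhibitor. Preincubated at 0 °C for 45 min, then started with 3 mM 4-methylumbelliferyl glycoside substrate solution and incubated 30 min at 37 °C. Stopped with 400 mM glycine-NaOH pH 10.6. 4-Methylumbelliferone fluorescence read at ex 362/em 450 nm.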

[3] = tested on: Cornu aspersum; assay: Inhibition of snail beta-mannosidase at 1 mM using p-nitrophenyl glycopyranoside preincubated for 5 mins followed by substrate addition measured after 20 mins by visible absorption spectroscopic method relative to control; in short: as §1
[4] = tested on: Aspergillus niger; assay: Inhibition of Aspergillus niger amyloglucosidase at 1 mM using p-nitrophenyl glycopyranoside preincubated for 5 mins followed by substrate addition measured after 20 mins by visible absorption spectroscopic method relative to control; in short: as §1
[5] = tested on: Saccharomyces cerevisiae; assay: Inhibition of yeast alpha glucosidase at 1 mM using p-nitrophenyl glycopyranoside preincubated for 5 mins followed by substrate addition measured after 20 mins by visible absorption spectroscopic method relative to control; in short: as §1
[6] = tested on: Oryza sativa; assay: Inhibition of rice alpha-glucosidase at 1 mM using p-nitrophenyl glycopyranoside preincubated for 5 mins followed by substrate addition measured after 20 mins by visible absorption spectroscopic method relative to control; in short: as §1
[7] = tested on: Prunus dulcis; assay: Inhibition of almond beta-glucosidase at 1 mM using p-nitrophenyl glycopyranoside preincubated for 5 mins followed by substrate addition measured after 20 mins by visible absorption spectroscopic method relative to control; in short: as §1

O[C@@H]1[C@H](O)CN[C@H]1Cn1cc(-c2ccccc2)nn1
inhibition [1]: inactive
IC50 [2]: 11 µM
inhibition [3]: inactive
inhibition [4]: 38%
inhibition [5]: inactive
inhibition [6]: inactive
inhibition [7]: 97%

O[C@@H]1[C@H](O)CN[C@@H]1Cn1cc(-c2ccccc2)nn1
inhibition [1]: inactive
IC50 [2]: 28 µM
inhibition [3]: inactive
inhibition [4]: inactive
inhibition [5]: inactive
inhibition [6]: inactive
inhibition [7]: < 53%
